# Results published in ChEMBL document CHEMBL1151957, “Design and synthesis of novel C14-hydroxyl substituted triptolide derivatives as potential selective antitumor agents” (J Med Chem, 2009).
# Legend:
# MDA-MB-468 = experiment: Cytotoxicity against human MDA-MB-468 cells by SRB assay; format: functional, cell-based
# Outline: (§1)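 Cells grown in RPMI 1640 with 10% heat-inactivated FBS, 2 mmol/L glutamine, 10 mmol/L HEPES pH 7.4, 5% CO2, 37 °C; MCF-7/ADR also given 1 mmol/L pyruvate and 0.01 mg/mL insulin. Treated in triplicate with graded concentrations for 72 h at 37 °C, read by SRB. IC50 (50% growth inhibition vs control) by logit method; three independent experiments.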
# SK-OV-3 [1] = experiment: Cytotoxicity against human SKOV3 cells by SRB assay; format: functional, cell-based; outline: as §1
# PC-3 [2] = experiment: Cytotoxicity against human PC3 cells by SRB assay; format: functional, cell-based; outline: as §1
# [3] = Cytotoxicity against human Rh30 cells after 72 hrs by […]; format: functional, cell-based; settings: SJRH30, 72 h
# Outline: (§2)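 Cells grown at 37 °C in 5% CO2 in RPMI 1640 with 10% heat-inactivated FBS, glutamine, antibiotics and HEPES; MCF-7 medium also had sodium pyruvate and insulin. Cells in 96-well plates were treated in triplicate with graded concentrations for 72 h at 37 °C. Read-out was MTT for leukemia lines and SRB for solid-tumor lines. IC50 was set relative to control by the logit method, as mean ± SD of three independent experiments.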
# SGC-7901 = experiment: Cytotoxicity against human SGC7901 cells after 72 hrs by SRB assay; settings: SGC-7901, 72 h
# K562 = experiment: Cytotoxicity against human K562 cells after 72 hrs by MTT assay; format: functional, cell-based; settings: K562, 72 h; outline: as §2
# KB = experiment: Cytotoxicity against human KB cells after 72 hrs […]; format: functional, cell-based; outline: as §2
# HCT-116 = experiment: Cytotoxicity against human HCT116 cells after 72 hrs […]; format: functional, cell-based; settings: HCT-116, 72 h; outline: as §2
# SMMC-7721 = experiment: Cytotoxicity against human SMMC7721 cells after 72 hrs […]; format: functional, cell-based; settings: SMMC-7721, 72 h; outline: as §2
# Bel-7402 = experiment: Cytotoxicity against human Bel7402 cells after 72 hrs by […]; format: functional, cell-based; settings: Bel-7402, 72 h; outline: as §2
# [4] = Cytotoxicity against human 786-O cells after 72 hrs […]; format: functional, cell-based; settings: 786-0, 72 h; outline: as §2
# HeLa = experiment: Cytotoxicity against human HeLa cells after 72 hrs […]; format: functional, cell-based; outline: as §2
# MCF7 = experiment: Cytotoxicity against human MCF7 cells after 72 hrs […]; format: functional, cell-based; settings: MCF7, 72 h; outline: as §2
# MDA-MB-231 = experiment: Cytotoxicity against human MDA-MB-231 cells after 72 hrs […]; format: functional, cell-based; settings: MDA-MB-231, 72 h; outline: as §2
# PC-3 [5] = experiment: Cytotoxicity against human PC3 cells after 72 hrs by […]; format: functional, cell-based; settings: PC-3, 72 h; outline: as §2
# MKN-28 = experiment: Cytotoxicity against human MKN28 cells after 72 hrs […]; format: functional, cell-based; settings: MKN-28, 72 h; outline: as §2
# U-251 = experiment: Cytotoxicity against human U251 cells after 72 hrs […]; format: functional, cell-based; settings: U-251, 72 h; outline: as §2
# SK-OV-3 [6] = experiment: Cytotoxicity against human SKOV3 cells after 72 hrs by […]; format: functional, cell-based; settings: SK-OV-3, 72 h; outline: as §2
# A549 = experiment: Cytotoxicity against human A549 cells after 72 hrs by SRB assay; settings: A549, 72 h
# HCT-15 = experiment: Cytotoxicity against human HCT15 cells after 72 hrs […]; format: functional, cell-based; settings: HCT-15, 72 h; outline: as §2
# DU-145 = experiment: Cytotoxicity against human DU145 cells after 72 hrs by […]; format: functional, cell-based; settings: DU-145, 72 h; outline: as §2
# MOLT-4 = experiment: Cytotoxicity against human MOLT4 cells after 72 hrs by MTT assay; format: functional, cell-based; settings: MOLT-4, 72 h; outline: as §2
# [7] = Cytotoxicity against human HO8910 cells after 72 hrs by […]; format: functional, cell-based; settings: HO-8910, 72 h; outline: as §2
# [8] = Cytotoxicity against human SW1116 cells after 72 hrs by […]; format: functional, cell-based; settings: SW 1116, 72 h; outline: as §2
structure (smiles),measurement,setting,value
CC(C)[C@]12O[C@H]1[C@@H]1O[C@]13[C@]1(O[C@H]1C[C@H]1C4=C(CC[C@@]13C)C(=O)OC4)[C@]21COS(=O)(=O)O1,IC50,MDA-MB-468,> 100000 nM
same,IC50,SK-OV-3 [1],> 100000 nM
same,IC50,PC-3 [2],13900 nM
CC(C)[C@]12O[C@H]1[C@@H]1O[C@]13[C@]1(O[C@H]1C[C@H]1C4=C(CC[C@@]13C)C(=O)OC4)[C@@]21CO1,IC50,MDA-MB-468,1920 nM
same,IC50,SK-OV-3 [1],1560 nM
same,IC50,PC-3 [2],2700 nM
CC(C)[C@]12O[C@H]1[C@@H]1O[C@]13[C@]1(O[C@H]1C[C@H]1C4=C(CC[C@@]13C)C(=O)OC4)[C@@H]2O [TRIPTOLIDE],IC50,[3],14 nM
same,IC50,SGC-7901,15 nM
same,IC50,K562,50 nM
same,IC50,MDA-MB-468,10 nM
same,IC50,KB,43 nM
same,IC50,HCT-116,10 nM
same,IC50,SMMC-7721,18 nM
same,IC50,Bel-7402,20 nM
same,IC50,[4],22 nM
same,IC50,HeLa,47 nM
same,IC50,MCF7,19 nM
same,IC50,MDA-MB-231,24 nM
same,IC50,PC-3 [5],43 nM
same,IC50,MKN-28,200 nM
same,IC50,U-251,49 nM
same,IC50,SK-OV-3 [6],10 nM
same,IC50,A549,59 nM
same,IC50,HCT-15,29 nM
same,IC50,DU-145,24 nM
same,IC50,SK-OV-3 [1],9 nM
same,IC50,MOLT-4,17 nM
same,IC50,[7],28 nM
same,IC50,PC-3 [2],20 nM
same,IC50,[8],52 nM
CC(C)[C@]12O[C@H]1[C@@H]1O[C@@]13[C@@]1(C)CCC4=C(COC4=O)[C@]1(O)C[C@@H]1O[C@@]13[C@]21CO1,IC50,MDA-MB-468,2370 nM
same,IC50,SK-OV-3 [1],1860 nM
same,IC50,PC-3 [2],7340 nM
CC(C)[C@]12O[C@H]1[C@@H]1O[C@]13[C@]1(O[C@H]1C[C@H]1C4=C(CC[C@@]13C)C(=O)OC4)[C@H]2O [EPITRIPTOIIDE],IC50,MDA-MB-468,1320 nM
same,IC50,SK-OV-3 [1],790 nM
same,IC50,PC-3 [2],1600 nM
